According to ChEMBL document CHEMBL1129736, “Bisphenolic compounds that enhance cell cation transport are found in commercial phenol red” (1996):

Tests used:
[1] = tested on: HFF; assay: Effect of compound on K+ ion content of HFF (Human foreskin fibroblasts) Cells at 31 ng/mL; format: functional
How it was run: (§1)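 Human foreskin fibroblasts were grown in 6 cm dishes in DMEM with 10% FBS and antibiotics at 37 °C in CO2/air, pH 7.2-7.4, at 5 × 10⁵ to 2 × 10⁶ cells/dish. Medium was swapped for serum-free test solution by four rinses. Incubation was 45 min, or 30 min in expt III, at 37 °C. Dishes were washed six times with iced MgCl2 or MgSO4. Read-out was K⁺ or Na⁺ per dish (10⁸ × mol), mean of duplicate dishes.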

[2] = tested on: HFF; assay: Effect of compound on Na+ ion content of HFF (Human foreskin fibroblasts) Cells at 31 ng/mL; format: functional; how it was run: as §1
[3] = tested on: HFF; assay: Effect of compound on Na+ ion content of HFF (Human foreskin fibroblasts) Cells at 15.6 ng/mL; format: functional; how it was run: as §1
[4] = tested on: HFF; assay: Effect of compound on K+ ion content of HFF (Human foreskin fibroblasts) Cells at 15.6 ng/mL; format: functional; how it was run: as §1
[5] = tested on: HFF; assay: Effect of compound on K+ ion content of HFF (Human foreskin fibroblasts) Cells at 62.5 ng/mL; format: functional; how it was run: as §1
[6] = tested on: HFF; assay: Effect of compound on Na+ ion content of HFF (Human foreskin fibroblasts) Cells at 62.5 ng/mL; format: functional; how it was run: as §1
[7] = tested on: HFF; assay: Effect of compound on K+ ion content of HFF (Human foreskin fibroblasts) Cells at 125 ng/mL; format: functional
[8] = tested on: HFF; assay: Effect of compound on Na+ ion content of HFF (Human foreskin fibroblasts) Cells at 125 ng/mL; format: functional
[9] = tested on: HFF; assay: Effect of compound on Na+ ion content of HFF (Human foreskin fibroblasts) Cells at 4.8 ug/mL; format: functional; how it was run: as §1
[10] = K+ / Na+ ratio in HF(Human foreskin fibroblasts) cells; format: functional
[11] = tested on: HFF; assay: Effect of compound on K+ ion content of HFF (Human foreskin fibroblasts) Cells at 4.8 ug/mL; format: functional
[12] = tested on: HFF; assay: Effect of compound on Na+ ion content of HFF (Human foreskin fibroblasts) Cells at 30 ng/mL; format: functional; how it was run: as §1
[13] = tested on: HFF; assay: Effect of compound on Na+ ion content of HFF (Human foreskin fibroblasts) Cells at 10 ng/mL; format: functional; how it was run: as §1
[14] = K+ / Na+ ratio in HF(Human foreskin fibroblasts) cells at 100 ng/mL; format: functional
How it was run: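 HF cells were in 6 cm dishes at 5 × 10⁵ to 2 × 10⁶ cells/dish. Growth medium was replaced with serum-free test solution by four rapid rinses. Incubation was 45 min at 37 °C in CO2/air. Dishes were rinsed six times with iced 0.1 M MgCl2 and intracellular K⁺ and Na⁺ were assayed. The K⁺/Na⁺ ratio is the mean of duplicate dishes.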

[15] = tested on: HFF; assay: Effect of compound on K+ ion content of HFF (Human foreskin fibroblasts) Cells at 30 ng/mL; format: functional; how it was run: as §1
[16] = tested on: HFF; assay: Effect of compound on K+ ion content of HFF (Human foreskin fibroblasts) Cells at 100 ng/mL; format: functional; how it was run: as §1
[17] = tested on: HFF; assay: Effect of compound on K+ ion content of HFF (Human foreskin fibroblasts) Cells at 10 ng/mL; format: functional; how it was run: as §1
[18] = tested on: HFF; assay: Effect of compound on Na+ ion content of HFF (Human foreskin fibroblasts) Cells at 0.03 ug/mL; format: functional; how it was run: as §1
[19] = tested on: HFF; assay: Effect of compound on Na+ ion content of HFF Cells at 4.8 ug/mL; format: functional, Homo sapiens
[20] = tested on: HFF; assay: Effect of compound on Na+ ion content of HFF (Human foreskin fibroblasts) Cells at 0.3 ug/mL; format: functional; how it was run: as §1
[21] = tested on: HFF; assay: Effect of compound on K+ ion content of HFF (Human foreskin fibroblasts) Cells at 0.03 ug/mL; format: functional; how it was run: as §1
[22] = tested on: HFF; assay: Effect of compound on K+ ion content of HFF (Human foreskin fibroblasts) Cells at 3 ug/mL; format: functional
[23] = tested on: HFF; assay: Effect of compound on Na+ ion content of HFF (Human foreskin fibroblasts) Cells at 0.1 ug/mL; format: functional; how it was run: as §1
[24] = tested on: HFF; assay: Effect of compound on Na+ ion content of HFF (Human foreskin fibroblasts) Cells at 3 ug/mL; format: functional
[25] = tested on: HFF; assay: Effect of compound on K+ ion content of HFF (Human foreskin fibroblasts) Cells at 0.1 ug/mL; format: functional; how it was run: as §1
[26] = tested on: HFF; assay: Effect of compound on K+ ion content of HFF (Human foreskin fibroblasts) Cells at 0.3 ug/mL; format: functional; how it was run: as §1
[27] = tested on: HFF; assay: Effect of compound on Na+ ion content of HFF (Human foreskin fibroblasts) Cells at 4.8 ug/mL (Expt III); format: functional; how it was run: as §1
[28] = tested on: HFF; assay: Effect of compound on K+ ion content of HFF (Human foreskin fibroblasts) Cells at 4.8 ug/mL (Expt II); format: functional; how it was run: as §1
[29] = tested on: HFF; assay: Effect of compound on K+ ion content of HFF (Human foreskin fibroblasts) Cells at 2.4 ug/mL; format: functional; how it was run: as §1
[30] = tested on: HFF; assay: Effect of compound on Na+ ion content of HFF (Human foreskin fibroblasts) Cells at 4.8 ug/mL (Expt II); format: functional; how it was run: as §1
[31] = tested on: HFF; assay: Effect of compound on K+ ion content of HFF (Human foreskin fibroblasts) Cells at 4.8 ug/mL (Expt III); format: functional; how it was run: as §1
[32] = tested on: HFF; assay: Effect of compound on Na+ ion content of HFF (Human foreskin fibroblasts) Cells at 2.4 ug/mL; format: functional; how it was run: as §1

## Oc1ccc(C2(c3ccc(O)cc3)c3ccccc3-c3cc(O)ccc32)cc1
[1]
  K+ Ion content: 270 nmol/dish
[2]
  Na+ ion content: 1200000000
[3]
  Na+ ion content: 800000000
[4]
  K+ Ion content: 3e+09
[5]
  K+ Ion content: 100 nmol/dish
[6]
  Na+ ion content: 290 nmol/dish
[7]
  K+ Ion content: 520000000
[8]
  Na+ ion content: 3800000000

## C=C[C@H]1CN2CC[C@H]1C[C@H]2[C@H](O)c1ccnc2ccc(OC)cc12.Oc1ccc(C2(c3ccc(O)cc3)c3ccccc3Oc3ccccc32)cc1
[9]
  Na+ ion content: 1200000000
[10]
  K+/Na+ ratio: 2.3
[11]
  K+ Ion content: 270 nmol/dish

## Oc1ccc(C2(c3ccc(O)cc3)c3ccccc3-c3c(O)cccc32)cc1
[12]
  Na+ ion content: 110 nmol/dish
[13]
  Na+ ion content: 710000000
[14]
  K+/Na+ ratio: 0.29
[15]
  K+ Ion content: 240 nmol/dish
[16]
  K+ Ion content: 67 nmol/dish
[17]
  K+ Ion content: 300 nmol/dish
[18]
  Na+ ion content: 1.1e+09

## C=C[C@H]1CN2CC[C@H]1C[C@H]2[C@H](O)c1ccnc2ccc(OC)cc12.Oc1ccc(C2(c3ccc(O)cc3)c3ccccc3-c3cc(O)ccc32)cc1
[7]
  K+ Ion content: 2000000000
[8]
  Na+ ion content: 2200000000
[10]
  K+/Na+ ratio: 0.91

## COc1ccc(CCN(C)CCCC(C#N)(c2ccc(OC)c(OC)c2)C(C)C)cc1OC.Oc1ccc(C2(c3ccc(O)cc3)c3ccccc3Oc3ccccc32)cc1 (centres undefined)
[19]
  Na+ ion content: 1100000000
[10]
  K+/Na+ ratio: 3.4
[11]
  K+ Ion content: 370 nmol/dish

## Oc1ccc(C2(c3ccc(O)cc3)c3ccccc3-c3ccc(O)cc32)cc1
[20]
  Na+ ion content: 3500000000
[21]
  K+ Ion content: 280 nmol/dish
[22]
  K+ Ion content: 55 nmol/dish
[23]
  Na+ ion content: 2400000000
[18]
  Na+ ion content: 350000000
[24]
  Na+ ion content: 3900000000
[25]
  K+ Ion content: 870000000
[26]
  K+ Ion content: 38 nmol/dish

## Oc1ccc(C2(c3ccc(O)cc3)c3ccccc3Oc3ccccc32)cc1
[27]
  Na+ ion content: 290 nmol/dish
[28]
  K+ Ion content: 240 nmol/dish
[29]
  K+ Ion content: 340 nmol/dish
[30]
  Na+ ion content: 270 nmol/dish
[31]
  K+ Ion content: 25 nmol/dish
[32]
  Na+ ion content: 190 nmol/dish

## COc1ccc(CCN(C)CCCC(C#N)(c2ccc(OC)c(OC)c2)C(C)C)cc1OC.Oc1ccc(C2(c3ccc(O)cc3)c3ccccc3-c3cc(O)ccc32)cc1 (centres undefined)
[7]
  K+ Ion content: 2000000000
[8]
  Na+ ion content: 1600000000
[10]
  K+/Na+ ratio: 1.3

## COc1ccc(CCN(C)CCCC(C#N)(c2ccc(OC)c(OC)c2)C(C)C)cc1OC.Oc1ccc(C2(c3ccc(O)cc3)c3ccccc3-c3ccc(O)cc32)cc1 (centres undefined)
[22]
  K+ Ion content: 150 nmol/dish
[24]
  Na+ ion content: 2100000000
[10]
  K+/Na+ ratio: 0.71
